Source: ChEMBL document CHEMBL4196195, “( R)- N-(1-Methyl-2-hydroxyethyl)-13-( S)-methyl-arachidonamide (AMG315): A Novel Chiral Potent Endocannabinoid Ligand with Stability to Metabolizing Enzymes” (J Med Chem, 2018)
Calls of active or inactive are those of the source.

Experiments:
[1] = target: T1, ABHD6 (monoacylglycerol lipase ABHD6) (Homo sapiens, UniProt Q9BV23); assay: Stability assessed as human ABHD6-mediated compound hydrolysis by HPLC analysis; assay type: ADME; settings: read-out: Stability
T1 sequence (Q9BV23 whole entry): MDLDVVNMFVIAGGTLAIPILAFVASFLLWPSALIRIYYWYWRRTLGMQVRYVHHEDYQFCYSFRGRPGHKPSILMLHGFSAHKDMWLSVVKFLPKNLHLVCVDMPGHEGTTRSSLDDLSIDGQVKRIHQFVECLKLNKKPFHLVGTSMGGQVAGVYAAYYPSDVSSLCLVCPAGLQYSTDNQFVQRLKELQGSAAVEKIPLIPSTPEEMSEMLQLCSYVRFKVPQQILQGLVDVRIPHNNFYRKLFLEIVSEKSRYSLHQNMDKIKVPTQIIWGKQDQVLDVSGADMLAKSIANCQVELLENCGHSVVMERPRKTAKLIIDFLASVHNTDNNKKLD
Method in brief: (§1)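 Human MGL or ABHD6 expressed in E. coli BL21(DE3); cell lysate in 150 mM NaCl, 50 mM Tris, 1% Triton X-100, pH 8.0. Lysate (0.5 µg total protein) incubated at 37 °C with compound or 2-AG reference for 30 min. Samples at 0–30 min quenched in acetonitrile. Analysed by C18 reversed-phase HPLC with UV at 204 nm against external standards.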

[2] = target: T2, MGL (monoglyceride lipase) (Homo sapiens, UniProt Q99685); assay: Stability assessed as human MGL-mediated compound hydrolysis by HPLC analysis; assay type: ADME; settings: read-out: Stability; method in brief: as §1
T2 sequence (Q99685 whole entry): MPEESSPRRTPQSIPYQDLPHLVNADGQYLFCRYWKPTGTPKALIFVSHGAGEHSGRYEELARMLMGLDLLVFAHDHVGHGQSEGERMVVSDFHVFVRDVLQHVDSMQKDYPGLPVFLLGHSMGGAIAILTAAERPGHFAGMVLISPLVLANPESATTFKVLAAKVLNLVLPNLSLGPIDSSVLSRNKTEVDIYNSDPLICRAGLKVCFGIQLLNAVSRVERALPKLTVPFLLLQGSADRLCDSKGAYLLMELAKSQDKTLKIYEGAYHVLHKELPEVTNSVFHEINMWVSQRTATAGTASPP

[3] = tested on: Mus musculus; assay: Antiallodynic activity in CD1 mouse model of CFA-induced inflammatory pain assessed as increase in CFA-reduced mechanical paw withdrawal threshold at 5 mg/kg, ip measured at 10 mins post injection; assay type: functional, organism-based
Method in brief: (§2)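 Adult male mice (39 ± 10 g), wild-type CD1 or CB1 KO on CD1 background, single housed. CFA:saline 1:1 (20 μL) injected intraplantar into right hind paw; 48 h allowed before dosing. Drug given ip in 5 mL/kg, vehicle group included. Electronic von Frey (90 g probe) after ≥30 min habituation, read in duplicate per paw, at baseline, 48 h post-CFA and 10, 30, 60, 120 min post-dose. Two-way mixed ANOVA with Bonferroni post hoc tests.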

[4] = tested on: Mus musculus; assay: Antiallodynic activity in CD1 mouse model of CFA-induced inflammatory pain assessed as increase in CFA-reduced mechanical paw withdrawal threshold at 5 mg/kg, ip measured at 60 mins post injection; assay type: functional, organism-based; method in brief: as §2

Structure (SMILES): CCCCC/C=C\[C@H](C)/C=C\C/C=C\C/C=C\CCCC(=O)N[C@H](C)CO
- half-life [1]: 30 min
- half-life [2]: 30 min
- Activity [3]: Active
- Activity [4]: Active
